# Experimental data as given in ChEMBL document CHEMBL4038284, “Synthesis of novel quinoline-based 4,5-dihydro-1H-pyrazoles as potential anticancer, antifungal, antibacterial and antiprotozoal agents” (Eur J Med Chem, 2017).
# What was measured:
# Type in all cases: functional
# [1] = system: SK-MEL-5; test: Growth inhibition of human SK-MEL-5 cells incubated for 48 hrs by sulforhodamine B assay; conditions: SK-MEL-5, 48 h; for CC50: read-out: LC50 (the source's name)
# In short: (§1)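 NCI 60-line screen. Cells in RPMI-1640 with 5% FBS and 2 mM L-glutamine, preincubated 24 h, then time-zero plates TCA-fixed. Compounds from DMSO stocks given at five final concentrations (100, 10, 1.0, 0.1, 0.01 µM) for 48 h at 37 °C, 5% CO2. Cells fixed with 10% TCA, SRB-stained, read at 515 nm. GI50 is the concentration giving 50% lower net protein increase versus control.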
# [2] = system: Malme-3M; test: Growth inhibition of human MALME-3M cells incubated for 48 hrs by sulforhodamine B assay
# In short: (§2)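 Five-dose NCI SRB assay at 100, 10, 1.0, 0.1 and 0.01 μM for 48 h at 37 °C, 5% CO2. Medium was RPMI-1640 with 5% FBS and 2 mM glutamine. Time-zero plates were TCA-fixed at compound addition, A515 read after SRB staining. GI50 was solved from [(Ti−Tz)/(C−Tz)]×100 = 50. Values beyond the tested range are given as > or <.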
# [3] = system: EKVX; test: Growth inhibition of human EKVX cells incubated for 48 hrs by sulforhodamine B assay
# In short: (§3)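 NCI five-dose SRB assay (100, 10, 1.0, 0.1, 0.01 µM) with 48 h exposure in RPMI-1640 with 5% FBS and 2 mM L-glutamine. Cells fixed with TCA and stained with SRB, read at 515 nm. GI50 is the concentration where [(Ti−Tz)/(C−Tz)]×100 = 50.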
# [4] = system: HCT-116; test: Growth inhibition of human HCT116 cells incubated for 48 hrs by sulforhodamine B assay; conditions: HCT-116, 48 h; in short: as §3
# [5] = system: 786-0; test: Growth inhibition of human 786-0 cells incubated for 48 hrs by sulforhodamine B assay; conditions: 786-0, 48 h; in short: as §3
# [6] = system: RXF 393; test: Growth inhibition of human RXF393 cells incubated for 48 hrs by sulforhodamine B assay; conditions: RXF 393, 48 h; in short: as §2
# [7] = system: SW-620; test: Growth inhibition of human SW620 cells incubated for 48 hrs by sulforhodamine B assay; conditions: SW-620, 48 h
# In short: (§4)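 NCI-60 panel cells grown in RPMI-1640 with 5% FBS and 2 mM L-glutamine, preincubated 24 h at 37 °C/5% CO2. Time-zero plates were TCA-fixed at compound addition. DMSO stocks were diluted in medium and tested at five final concentrations (100, 10, 1.0, 0.1, 0.01 µM) for 48 h. Cells were TCA-fixed, stained with SRB and read at 515 nm. GI50 = 50% lower net protein increase versus control.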
# [8] = system: LOX IMVI; test: Growth inhibition of human LOXIMVI cells incubated for 48 hrs by sulforhodamine B assay; in short: as §2
# [9] = system: T47D; test: Growth inhibition of human T47D cells incubated for 48 hrs by sulforhodamine B assay; in short: as §4
# [10] = system: HOP-62; test: Growth inhibition of human HOP62 cells incubated for 48 hrs by sulforhodamine B assay; conditions: HOP-62, 48 h; in short: as §3
# [11] = system: SN12C; test: Growth inhibition of human SN12C cells incubated for 48 hrs by sulforhodamine B assay; in short: as §4
# [12] = system: U-251; test: Growth inhibition of human U251 cells incubated for 48 hrs by sulforhodamine B assay; conditions: U-251, 48 h; in short: as §4
# [13] = system: HCT-15; test: Growth inhibition of human HCT15 cells incubated for 48 hrs by sulforhodamine B assay; conditions: HCT-15, 48 h; for CC50: read-out: LC50 (the source's name); in short: as §1
# [14] = system: PC-3; test: Growth inhibition of human PC3 cells incubated for 48 hrs by sulforhodamine B assay; conditions: PC-3, 48 h; in short: as §2
# [15] = system: SF-539; test: Growth inhibition of human SF539 cells incubated for 48 hrs by sulforhodamine B assay; conditions: SF-539, 48 h; in short: as §4
# [16] = system: OVCAR-5; test: Growth inhibition of human OVCAR5 cells incubated for 48 hrs by sulforhodamine B assay; conditions: OVCAR-5, 48 h; for CC50: read-out: LC50 (the source's name); in short: as §1
# [17] = system: SR; test: Growth inhibition of human SR cells incubated for 48 hrs by sulforhodamine B assay; conditions: for CC50: read-out: LC50 (the source's name); in short: as §1
# [18] = system: K562; test: Growth inhibition of human K562 cells incubated for 48 hrs by sulforhodamine B assay; conditions: K562, 48 h; for CC50: read-out: LC50 (the source's name); in short: as §1
# [19] = system: DU-145; test: Growth inhibition of human DU145 cells incubated for 48 hrs by sulforhodamine B assay; conditions: DU-145, 48 h; for CC50: read-out: LC50 (the source's name); in short: as §3
# [20] = system: M14; test: Growth inhibition of human M14 cells incubated for 48 hrs by sulforhodamine B assay; conditions: M14, 48 h; in short: as §2
# [21] = system: A549; test: Growth inhibition of human A549/ATCC cells incubated for 48 hrs by sulforhodamine B assay; conditions: A549, 48 h; in short: as §1
# [22] = system: MCF7; test: Growth inhibition of human MCF7 cells incubated for 48 hrs by sulforhodamine B assay; conditions: MCF7, 48 h; for CC50: read-out: LC50 (the source's name); in short: as §1
# [23] = system: UO-31; test: Growth inhibition of human UO31 cells incubated for 48 hrs by sulforhodamine B assay; conditions: UO-31, 48 h; in short: as §4
# [24] = system: SK-OV-3; test: Growth inhibition of human SKOV3 cells incubated for 48 hrs by sulforhodamine B assay; conditions: SK-OV-3, 48 h; for CC50: read-out: LC50 (the source's name); in short: as §1
# [25] = system: TK-10; test: Growth inhibition of human TK10 cells incubated for 48 hrs by sulforhodamine B assay; conditions: TK-10, 48 h; for CC50: read-out: LC50 (the source's name); in short: as §1
# [26] = system: CCRF-CEM; test: Growth inhibition of human CCRF-CEM cells incubated for 48 hrs by sulforhodamine B assay; conditions: for CC50: read-out: LC50 (the source's name); in short: as §1
# [27] = system: SF-268; test: Growth inhibition of human SF268 cells incubated for 48 hrs by sulforhodamine B assay; conditions: SF-268, 48 h; in short: as §2
# [28] = system: UACC-62; test: Growth inhibition of human UACC62 cells incubated for 48 hrs by sulforhodamine B assay; conditions: UACC-62, 48 h; for CC50: read-out: LC50 (the source's name); in short: as §1
# [29] = system: MOLT-4; test: Growth inhibition of human MOLT4 cells incubated for 48 hrs by sulforhodamine B assay; conditions: MOLT-4, 48 h; for CC50: read-out: LC50 (the source's name); in short: as §1
# [30] = system: COLO 205; test: Growth inhibition of human COLO205 cells incubated for 48 hrs by sulforhodamine B assay; conditions: COLO 205, 48 h; in short: as §3
# [31] = system: NCI-H522; test: Growth inhibition of human NCI-H522 cells incubated for 48 hrs by sulforhodamine B assay; conditions: NCI-H522, 48 h; for CC50: read-out: LC50 (the source's name); in short: as §1
# [32] = system: NCI-H460; test: Growth inhibition of human NCI-H460 cells incubated for 48 hrs by sulforhodamine B assay; conditions: NCI-H460, 48 h; in short: as §2
# [33] = read-out: LC50 (the source's name)
smiles,measurement,setting,value
COc1cccc2c1C(=O)c1c(O)c3c(c(O)c1C2=O)C[C@@](O)(C(=O)CO)C[C@@H]3O[C@H]1C[C@H](N)[C@H](O)[C@H](C)O1 [DOXORUBICIN],GI50,[1],80 nM
same,CC50,[1],490 nM
same,GI50,[2],120 nM
same,GI50,[3],410 nM
same,GI50,[4],80 nM
same,GI50,[5],130 nM
same,GI50,[6],100 nM
same,GI50,[7],90 nM
same,GI50,[8],70 nM
same,GI50,[9],60 nM
same,GI50,[10],70 nM
same,GI50,[11],70 nM
same,GI50,[12],40 nM
same,CC50,[13],100000 nM
same,GI50,[14],320 nM
same,GI50,[15],120 nM
same,GI50,[16],410 nM
same,CC50,[16],100000 nM
same,GI50,[17],30 nM
same,CC50,[17],100000 nM
same,GI50,[18],190 nM
same,CC50,[18],100000 nM
same,GI50,[19],110 nM
same,CC50,[19],100000 nM
same,GI50,[20],180 nM
same,GI50,[21],60 nM
same,GI50,[22],40 nM
same,CC50,[22],64100 nM
same,GI50,[23],490 nM
same,GI50,[24],220 nM
same,CC50,[24],100000 nM
same,GI50,[25],380 nM
same,CC50,[25],90000 nM
same,GI50,[26],80 nM
same,CC50,[26],100000 nM
same,GI50,[27],100 nM
same,GI50,[28],140 nM
same,CC50,[28],1310 nM
same,GI50,[29],30 nM
same,CC50,[29],100000 nM
same,GI50,[30],180 nM
same,GI50,[31],30 nM
same,CC50,[31],2800 nM
same,GI50,[32],20 nM
COc1ccc(C2=NN(C=O)C(c3cccc(Nc4ccnc5cc(Cl)ccc45)c3)C2)cc1 (stereo not drawn),GI50,[1],920 nM
same,CC50,[1],17400 nM
same,GI50,[2],2040 nM
same,CC50,[2]; [33],> 100000 nM
same,GI50,[3],2810 nM
same,LC50,[3],> 100000 nM
same,GI50,[4],1840 nM
same,LC50 (concentration killing 50% of cells),[4],24300 nM
same,GI50,[5],3430 nM
same,LC50,[5],79800 nM
same,GI50,[6],1660 nM
same,CC50,[6]; [33],59200 nM
same,GI50,[7],1730 nM
same,CC50,[7]; [33],> 100000 nM
same,GI50,[8],2520 nM
same,CC50,[8]; [33],39000 nM
same,GI50,[9],1390 nM
same,CC50,[9]; [33],> 100000 nM
same,GI50,[10],2110 nM
same,CC50,[10]; [33],67700 nM
same,GI50,[11],4450 nM
same,CC50,[11]; [33],> 100000 nM
same,GI50,[12],2770 nM
same,CC50,[12]; [33],51100 nM
same,GI50,[13],2130 nM
same,CC50,[13],> 100000 nM
same,GI50,[14],2870 nM
same,CC50,[14]; [33],> 100000 nM
same,GI50,[15],2340 nM
same,CC50,[15]; [33],39700 nM
same,GI50,[16],11300 nM
same,CC50,[16],> 100000 nM
same,GI50,[17],580 nM
same,CC50,[17],> 100000 nM
same,GI50,[18],510 nM
same,CC50,[18],> 100000 nM
same,GI50,[19],3620 nM
same,CC50,[19],> 100000 nM
same,GI50,[20],2340 nM
same,CC50,[20]; [33],67500 nM
same,GI50,[21],4630 nM
same,LC50 (concentration giving 50% net cell kill),[21],> 100000 nM
same,GI50,[22],1590 nM
same,CC50,[22],> 100000 nM
same,GI50,[23],3250 nM
same,CC50,[23]; [33],> 100000 nM
same,GI50,[24],3330 nM
same,CC50,[24],> 100000 nM
same,GI50,[25],4240 nM
same,CC50,[25],61700 nM
same,GI50,[26],2140 nM
same,CC50,[26],> 100000 nM
same,GI50,[27],4790 nM
same,CC50,[27]; [33],> 100000 nM
same,GI50,[28],2410 nM
same,CC50,[28],68100 nM
same,GI50,[29],2370 nM
same,CC50,[29],> 100000 nM
same,GI50,[30],2400 nM
same,CC50,[30]; [33],60600 nM
same,GI50,[31],1330 nM
same,CC50,[31],61900 nM
same,GI50,[32],2730 nM
same,CC50,[32]; [33],> 100000 nM
